Test results from paper PMC9543358 (British Journal of Clinical Pharmacology, 2022).

Assays:
[1] = cited from earlier work
[2] = cited from earlier work; remark: listed apart in the source
[3] = tested on: albumin in human plasma; conditions: cited from earlier work
[4] = tested on: HIV; conditions: cited from earlier work
[5] = Population pharmacokinetic model of cabotegravir plasma concentrations; format: in vivo, human; conditions: for IIV of CL/F / IIV of F1 / IIV of KALA / IIV of KAoral / IIV of V2/F: interindividual variability; for Smoke on CL/F (fractional change of CL/F in current smokers): current smoker
Outline: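 Human plasma concentrations (23 926 from 1647 adults, HIV‑1‑infected and uninfected, 16 phase 1–3 studies; oral 10–60 mg, IM 200–800 mg) of the test compound were fitted in NONMEM (FOCE with interaction). The model was two‑compartment with first‑order oral and IM absorption and elimination, with a weight power function (shared exponents) on clearances and volumes. BQL data were handled by likelihood, with IOV on KALA/F1.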

[6] = cited from earlier work; remark: listed apart in the source
[7] = base model, typical subject of 76.6 kg

## C[C@H]1CO[C@@H]2Cn3cc(C(=O)NCc4ccc(F)cc4F)c(=O)c(O)c3C(=O)N12 [CAB, Cabotegravir]
[1]; following oral dosing
  apparent clearance: 0.21 L/h
  apparent volume of distribution: 12.3 L
[1]; hepatic metabolism
  route of elimination: hepatic metabolism via UGT1A1 with a minor component by UGT1A9
[2]
  permeability classification: high permeability
  solubility classification: low solubility
[3]
  binding in human plasma (primarily to albumin): > 99%
[4]
  PA‐IC90, in vitro protein‐adjusted concentration resulting in 90% of the maximum inhibition of viral growth: 0.166 µg/mL
[5]; base model
  IIV of CL/F: 24.9%
  IIV of F1: 17.2%
  IIV of KALA: 71.4%
  IIV of KAoral: 61.4%
  IIV of V2/F: 22.6%
[5]; base model, power function of baseline body weight
  BWT on V2/F and V3/F (exponent): 0.675
[5]; [7]
  CL/F, apparent central clearance: 0.16 L/h
  KALA, absorption rate constant for LA IM injection: 0.000642 h⁻¹
  KAoral, absorption rate constant for oral tablet: 1.12 h⁻¹
[5]; covariate evaluation, final model
  race and age as covariates of PK: not significant covariates
[5]; final model
  BWT on V2/F and V3/F (exponent): 0.702
  KALA lower in females than males: 50.9%
  KALA lower in subjects with BMI of 32.5 kg/m^2 (90th percentile) than BMI of 20.9 kg/m^2 (10th percentile): 28.6%
  KAoral, absorption rate constant for oral tablet: 1.41 h⁻¹
  Smoke on CL/F (fractional change of CL/F in current smokers): 17.4%
  IIV of CL/F: 23.3%
  IIV of F1: 17.4%
  IIV of KALA: 57.9%
  IIV of KAoral: 89.4%
  IIV of V2/F: 20.3%
[5]; final model, BMI/25.4
  BMI exponent on KALA: −0.766
[5]; final model, BWT 76.6 kg, not current smoker
  CL/F, apparent central clearance: 0.151 L/h
[5]; final model, listed as cabotegravir
  Smoke on CL/F (fractional change of CL/F in current smokers): 17.4%
[5]; final model, female vs male
  Female on KALA (fractional change): −50.9%
[5]; final model, male, unsplit injection, BMI 25.4, needle length 1.5 inch
  KALA, absorption rate constant for LA IM injection: 0.000733 h⁻¹
[5]; final model, needle length/1.5 inch
  NDL exponent on KALA: 0.478
[5]; human, plasma, other: oral tablet and LA IM injection, modelled together, V2/F, apparent central compartment volume of distribution, base model, typical subject of 76.6 kg
  Vd/F: 5.5 L
[5]; oral 10 to 60 mg, LA 200 to 800 mg
  dose proportionality of exposure: dose proportional

## C[C@@H]1CCO[C@H]2Cn3cc(C(=O)NCc4ccc(F)cc4F)c(=O)c(O)c3C(=O)N12 [DTG, dolutegravir]
[6]
  CL/F higher in current smokers: 16%
  estimated absolute oral bioavailability higher in females than in males: 21%
